From ChEMBL document CHEMBL2086327, “A click chemistry approach to pleuromutilin derivatives, part 2: conjugates with acyclic nucleosides and their ribosomal binding and antibacterial activity” (2012)
≈ marks a conversion by molar mass, not a printed value.

Tests used:
[1] = test system: Nucleic Acid; experiment: Binding affinity to Escherichia coli 23S rRNA U2506 assessed as degree of protection against CMCT at 50 uM by Chemical footprinting analysis relative to control; type: nucleic-acid assay
How it was run: (§1)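 Ribosomes came from E. coli MRE600 grown in LB, lysed and purified on sucrose gradients. They were incubated with drug at 5 or 50 μM and then modified with CMCT. Read-out was primer extension with a Cy5-labeled primer, gel electrophoresis and laser scanning. Band intensity with drug is given relative to no-drug control, after subtracting background from unmodified samples (1.00 = no protection, 0 = full protection). Values are means of at least two experiments.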

[2] = test system: Nucleic Acid; experiment: Binding affinity to Escherichia coli 23S rRNA U2506 assessed as degree of protection against CMCT at 5 uM by Chemical footprinting analysis relative to control; type: nucleic-acid assay; how it was run: as §1
[3] = test system: Nucleic Acid; experiment: Binding affinity to Escherichia coli 23S rRNA U2585 assessed as degree of protection against CMCT at 50 uM by Chemical footprinting analysis relative to control; type: nucleic-acid assay; how it was run: as §1
[4] = test system: Escherichia coli; experiment: Antibacterial activity against Escherichia coli AS19 after 24 hrs by microtitre plate reader; type: functional; conditions: AS19, 24 h
How it was run: (§2)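 Microtiter broth dilution. Media: E. coli AS19 in LB; B. subtilis 168 in 25% BHI/75% LB/0.05% Tween; L. innocua in 50% BHI/50% LB. Overnight cultures started from single colonies were diluted to OD450 0.01 and mixed 1:1 with 2-fold drug dilutions (0.125–32 μg/mL). Growth was read as OD450. MIC is the lowest concentration giving complete growth inhibition (E. coli read at 24 h).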

[5] = test system: Nucleic Acid; experiment: Binding affinity to Escherichia coli 23S rRNA U2585 assessed as degree of protection against CMCT at 5 uM by Chemical footprinting analysis relative to control; type: nucleic-acid assay; how it was run: as §1
[6] = test system: Listeria innocua; experiment: Antibacterial activity against Listeria innocua after 24 hrs by microtitre plate reader; type: functional; how it was run: as §2
[7] = test system: Bacillus subtilis; experiment: Antibacterial activity against Bacillus subtilis 168 after 12 hrs by microtitre plate reader; type: functional; conditions: Bacillus subtilis, 168, 12 h; how it was run: as §2

| SMILES | Ratio [1] | Ratio [2] | Ratio [3] | MIC [4] [µg/mL] | Ratio [5] | MIC [6] [µg/mL] | MIC [7] [µg/mL] |
| --- | --- | --- | --- | --- | --- | --- | --- |
| C=C[C@]1(C)C[C@@H](OC(=O)CSCCN(CC)CC)[C@]2(C)[C@H](C)CC[C@]3(CCC(=O)[C@H]32)[C@@H](C)[C@@H]1O [TIAMULIN] | 0.03 | 0.07 | 0.5 | 0.5 (≈ 1.01 µM) | 0.54 | > 32 | > 32 |
| C=C[C@]1(C)C[C@@H](OC(=O)Cn2cc(COCn3cnc4c(N)ncnc43)nn2)[C@]2(C)[C@H](C)CC[C@]3(CCC(=O)[C@H]32)[C@@H](C)[C@@H]1O | 0.06 | 0.21 | 0.22 | > 32 | 0.37 | > 32 | > 32 |
| C=C[C@]1(C)C[C@@H](OC(=O)Cn2cc(-c3ccc(-n4cnc5c(N)ncnc54)cc3)nn2)[C@]2(C)[C@H](C)CC[C@]3(CCC(=O)[C@H]32)[C@@H](C)[C@@H]1O | 0.08 | 0.18 | 0.22 | > 32 | 0.4 | > 32 | > 32 |
| C=C[C@]1(C)C[C@@H](OC(=O)CSC(C)(C)CNC(=O)[C@H](N)C(C)C)[C@]2(C)[C@H](C)CC[C@]3(CCC(=O)[C@H]32)[C@@H](C)[C@@H]1O [VALNEMULIN] | 0.04 | 0.05 | 0.16 | < 0.125 | 0.15 | 1 (≈ 1.77 µM) | 2 (≈ 3.54 µM) |
| C=C[C@]1(C)C[C@@H](OC(=O)Cn2ccnn2)[C@]2(C)[C@H](C)CC[C@]3(CCC(=O)[C@H]32)[C@@H](C)[C@@H]1O | 0.18 | 0.48 | 0.42 | 16 (≈ 37.2 µM) | 0.66 | > 32 | > 32 |
| C=C[C@]1(C)C[C@@H](OC(=O)Cn2nncc2CCCn2cnc3c(N)ncnc32)[C@]2(C)[C@H](C)CC[C@]3(CCC(=O)[C@H]32)[C@@H](C)[C@@H]1O | 0.04 | 0.09 | 0.16 | 16 (≈ 26.5 µM) | 0.19 | > 32 | > 32 |
| C=C[C@]1(C)C[C@@H](OC(=O)CO)[C@]2(C)[C@H](C)CC[C@]3(CCC(=O)[C@@H]32)[C@@H](C)[C@@H]1O [PLEUROMUTILIN] | 0.08 | 0.28 | 0.8 | 1 (≈ 2.64 µM) | 0.89 | > 32 | 32 (≈ 84.5 µM) |
| C=C[C@]1(C)C[C@@H](OC(=O)Cn2cc(/C=C/Cn3cnc4c(N)ncnc43)nn2)[C@]2(C)[C@H](C)CC[C@]3(CCC(=O)[C@H]32)[C@@H](C)[C@@H]1O | 0.05 | 0.1 | 0.16 | 8 (≈ 13.3 µM) | 0.29 | > 32 | 16 (≈ 26.5 µM) |
| C=C[C@]1(C)C[C@@H](OC(=O)Cn2cc(COCn3cc(C)c(=O)[nH]c3=O)nn2)[C@]2(C)[C@H](C)CC[C@]3(CCC(=O)[C@H]32)[C@@H](C)[C@@H]1O | 0.07 | 0.23 | 0.22 | > 32 | 0.37 | > 32 | > 32 |
| C=C[C@]1(C)C[C@@H](OC(=O)Cn2cc(COCCn3cc(C)c(=O)[nH]c3=O)nn2)[C@]2(C)[C@H](C)CC[C@]3(CCC(=O)[C@H]32)[C@@H](C)[C@@H]1O | 0.08 | 0.28 | 0.24 | ≥ 32 | 0.43 | > 32 | > 32 |
| C=C[C@]1(C)C[C@@H](OC(=O)Cn2cc(COCc3ccccc3)nn2)[C@]2(C)[C@H](C)CC[C@]3(CCC(=O)[C@H]32)[C@@H](C)[C@@H]1O | 0.08 | 0.3 | 0.41 | > 32 | 0.5 | > 32 | > 32 |
| C=C[C@]1(C)C[C@@H](OC(=O)Cn2cc(C[C@@H]3[C@H](O)[C@@H](CO)O[C@H]3n3ccc(=O)[nH]c3=O)nn2)[C@]2(C)[C@H](C)CC[C@]3(CCC(=O)[C@H]32)[C@@H](C)[C@@H]1O | 0.09 | 0.31 | 0.26 | > 32 | 0.46 | > 32 | > 32 |
| C=C[C@]1(C)C[C@@H](OC(=O)Cn2cc(/C=C/Cn3cc(C)c(=O)[nH]c3=O)nn2)[C@]2(C)[C@H](C)CC[C@]3(CCC(=O)[C@H]32)[C@@H](C)[C@@H]1O | 0.06 | 0.18 | 0.21 | ≥ 32 | 0.39 | > 32 | > 32 |
| C=C[C@]1(C)C[C@@H](OC(=O)Cn2cc(-c3cccc(-n4cnc5c(N)ncnc54)c3)nn2)[C@]2(C)[C@H](C)CC[C@]3(CCC(=O)[C@H]32)[C@@H](C)[C@@H]1O | 0.06 | 0.06 | 0.07 | 1 (≈ 1.57 µM) | 0.1 | > 32 | 8 (≈ 12.5 µM) |
| C=C[C@]1(C)C[C@@H](OC(=O)Cn2cc(CCCn3cnc4c(N)ncnc43)nn2)[C@]2(C)[C@H](C)CC[C@]3(CCC(=O)[C@H]32)[C@@H](C)[C@@H]1O | 0.05 | 0.13 | 0.17 | 8 (≈ 13.2 µM) | 0.23 | > 32 | > 32 |
